Laboratory results as given in ChEMBL document CHEMBL1909507, “Substituted phenyl 4-(2-oxoimidazolidin-1-yl)benzenesulfonamides as antimitotics. Antiproliferative, antiangiogenic and antitumoral activity, and quantitative structure-activity relationships” (Eur J Med Chem, 2011).
The source made the active and inactive calls. The calls are words filed in the database; no cut-off is given here.

Key:
M21 [1] = test: Disruption of cytoskeleton microtubule structure of human M21 cells at 5 times IC50 after 16 hrs by indirect immunofluorescence assay; format: functional, cell-based
Procedure, shortened: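 Cells were fixed in 3.7% formaldehyde, permeabilized with saponin, and stained with anti-β-tubulin TUB 2.1, Alexa-488 anti-mouse secondary and DAPI. Fluorescence microscopy was used for imaging.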

M21 [2] = test: Cell cycle arrest in human M21 cells assessed as accumulation at G0/G1 phase at 5 times IC50 after 24 hrs using propidium iodide staining by flow cytometric analysis (reference value: 61%); format: functional
Procedure, shortened: (§1)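 Cells were trypsinized, fixed in ice-cold ethanol, treated with RNase, and stained with propidium iodide (1 mg/mL stock) for 1 h on ice. Cell-cycle distribution was measured by flow cytometry.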

MDA-MB-231 [3] = test: Displacement of N,N'-ethylenebis(iodoacetamide) from beta-tubulin colchicine-binding site in human MDA-MB-231 cells at 1000 times IC50 preincubated for 2 hrs before N,N'-ethylenebis(iodoacetamide) addition measured after 1.5 hrs by chemiluminescence assay; format: cell-based
Procedure, shortened: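 EBI (100, final) was added for 1.5 h at 37 °C with drug present; control was 0.5% DMSO. Sonicated lysates (20 µg protein) were run on 10% SDS-PAGE and blotted with anti-β-tubulin TUB 2.1. The β-tubulin–EBI adduct was scored by ECL.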

M21 [4] = test: Cell cycle arrest in human M21 cells assessed as accumulation at G2/M phase at 5 times IC50 after 24 hrs using propidium iodide staining by flow cytometric analysis (reference value: 9%); format: functional; procedure, shortened: as §1
HT-1080 [5] = test: Antitumor activity against human HT1080 cells xenografted in chicken chorioallantoic membrane assessed as inhibition of tumor growth at 1 to 3 ug, iv measured on day 17 by CAM assay; format: functional
Procedure, shortened: (§2)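 Fertilized chicken eggs were incubated 10 days, then 3.5 × 10⁵ HT-1080 cells/egg were applied to the exposed chorioallantoic membrane. On day 11, drug was given iv in DMSO diluted in excipient (ethanol:cremophor:PBS 6.25:6.25:87.5). Read-out was tumor wet weight as % of untreated eggs, plus chick mortality. Data were pooled from two independent experiments of 10–12 eggs each.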

HT-1080 [6] = test: Antiangiogenic activity in human HT1080 cells xenografted in chicken chorioallantoic membrane assessed as vascular disruption at 1 to 3 ug, iv measured on day 17 by CAM assay; format: functional
[7] = Toxicity against fertilized chicken embryo assessed as mortality at 3 ug, iv by CAM assay; format: organism-based, Gallus gallus; conditions: in vivo, read-out: Activity
Procedure, shortened: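 HT-1080 fibrosarcoma cells (3.5 × 10⁵ cells/egg) grafted onto the chorioallantoic membrane of fertilized chicken eggs (10 days preincubation). On day 11, drug in DMSO diluted into excipient (ethanol:cremophor:PBS 6.25:6.25:87.5) given iv at 3 µg per egg. Chick mortality recorded over 7-day tumor growth period. Untreated eggs as negative controls and for normalization. Cumulative results from two independent experiments, 10–12 eggs each.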

M21 [8] = test: Cell cycle arrest in human M21 cells assessed as accumulation at S phase at 5 times IC50 after 24 hrs using propidium iodide staining by flow cytometric analysis (reference value: 30%); format: functional; procedure, shortened: as §1
CHO-VV 3-2 [9] = test: Ratio of IC50 for colchicine and vinblastine-resistant CHO-VV 3-2 cells to IC50 for CHO cells; format: functional, Cricetulus griseus
Procedure, shortened: (§3)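 Each ratio is the IC50 in the resistant line divided by the IC50 in its parental line (CHO for CHO-TAX 5-6 and CHO-VV 3-2; CEM for CEM-VLB).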

DU-145 = test: Antiproliferative activity against human DU145 after 48 hrs by SRB assay; format: functional, cell-based; conditions: DU-145, 48 h
SK-OV-3 = test: Antiproliferative activity against human SKOV3 after 48 hrs by SRB assay; format: functional, cell-based; conditions: SK-OV-3, 48 h
Procedure, shortened: (§4)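 Adherent cells were seeded per line (e.g. HT-29 5000, M21 3500, MCF7 7500, CHO and CHO-VV 3-2 and CHO-TAX 5-6 1000 cells/well) and grown 24 h at 37 °C, 5% CO₂. DMSO-solubilized drug was diluted in medium and added at 1000–0.98 nM for 48 h. Cells were fixed with cold 10% TCA and stained with 0.1% sulforhodamine B, with absorbance read at 530–565 nm.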

CHO = test: Antiproliferative activity against Chinese hamster CHO after 48 hrs by SRB assay; conditions: Cricetulus griseus
CHO-TAX 5-6 [10] = test: Ratio of IC50 for paclitaxel-resistant CHO-TAX 5-6 cells to IC50 for CHO cells; format: functional, Cricetulus griseus; procedure, shortened: as §3
[11] = Antiproliferative activity against mouse B16F0 after 48 hrs by SRB assay
HT-29 = test: Antiproliferative activity against human HT-29 cells after 48 hrs by SRB assay; format: functional, cell-based; conditions: HT-29, 48 h; procedure, shortened: as §4
MCF7 = test: Antiproliferative activity against human MCF7 cells after 48 hrs by SRB assay; format: functional, cell-based; conditions: MCF7, 48 h; procedure, shortened: as §4
MDA-MB-231 [12] = test: Antiproliferative activity against human MDA-MB-231 after 48 hrs by SRB assay; format: functional, cell-based; conditions: MDA-MB-231, 48 h
[13] = Antiproliferative activity against mouse P388D1 after 48 hrs by SRB assay; conditions: P388D1, 48 h
CCRF-CEM [14] = test: Antiproliferative activity against human CEM after 48 hrs by SRB assay; format: functional, cell-based
HT-1080 [15] = test: Antitumor activity against human HT1080 cells xenografted in chicken chorioallantoic membrane assessed as inhibition of tumor growth at 3 ug, iv measured on day 17 by CAM assay; format: functional; procedure, shortened: as §2
HT-1080 [16] = test: Antiproliferative activity against human HT1080 after 48 hrs by SRB assay; format: functional, cell-based; conditions: HT-1080, 48 h; procedure, shortened: as §4
CCRF-CEM [17] = test: Ratio of IC50 for human multidrug-resistant CEM/VLB cells to IC50 for human CEM cells; format: functional; procedure, shortened: as §3
[18] = Antiproliferative activity against human multidrug-resistant CEM/VLB cells after 48 hrs by SRB assay; format: functional
L1210 = test: Antiproliferative activity against mouse L1210 after 48 hrs by SRB assay; format: functional, cell-based; conditions: L1210, 48 h
CHO-TAX 5-6 [19] = test: Antiproliferative activity against paclitaxel-resistant CHO-TAX 5-6 cells after 48 hrs by SRB assay; format: functional, cell-based; conditions: Cricetulus griseus, CHO-TAX 5-6, 48 h; procedure, shortened: as §4
K562 = test: Antiproliferative activity against human K562 after 48 hrs by SRB assay; format: functional, cell-based; conditions: K562, 48 h
M21 [20] = test: Antiproliferative activity against human M21 cells after 48 hrs by SRB assay; format: functional, cell-based; conditions: M21, 48 h; procedure, shortened: as §4
CHO-VV 3-2 [21] = test: Antiproliferative activity against colchicine and vinblastine-resistant CHO-VV 3-2 cells after 48 hrs by SRB assay; format: functional, cell-based; conditions: Cricetulus griseus, CHO-VV 3-2, 48 h; procedure, shortened: as §4

| SMILES | Activity (M21 [1]) | Activity (M21 [2]) | Activity (MDA-MB-231 [3]) | Activity (M21 [4]) | mortality [7] | Activity (M21 [8]) | Ratio IC50 (CHO-VV 3-2 [9]) | IC50 (DU-145) | IC50 (SK-OV-3) | IC50 (CHO) | Ratio IC50 (CHO-TAX 5-6 [10]) | IC50 [11] | IC50 (HT-29) | IC50 (MCF7) | IC50 (MDA-MB-231 [12]) | IC50 [13] | IC50 (CCRF-CEM [14]) | IC50 (HT-1080 [16]) | Ratio IC50 (CCRF-CEM [17]) | IC50 [18] | other results |
| --- | --- | --- | --- | --- | --- | --- | --- | --- | --- | --- | --- | --- | --- | --- | --- | --- | --- | --- | --- | --- | --- |
| COc1ccc(/C=C\c2cc(OC)c(OC)c(OC)c2)cc1O [COMBRETASTATIN A4] | Active | 2% | Active | 98% | 45% | 0% | – | – | – | – | – | – | – | – | – | – | – | – | – | – | growth inhibition (GI) (HT-1080 [5]): 45%; Activity (HT-1080 [6]): 48% |
| Cc1ccc(C)c(NS(=O)(=O)c2ccc(N3CCNC3=O)cc2)c1 | Active | 1% | Active | 79% | 27% | 20% | 1.4 | 1610 nM | 72 nM | 77 nM | 0.7 | 86 nM | 46 nM | 48 nM | 110 nM | 79 nM | 74 nM | 65 nM | 1.6 | 120 nM | inhibition (HT-1080 [15]): inactive; IC50 (L1210): 81 nM; IC50 (CHO-TAX 5-6 [19]): 54 nM; IC50 (K562): 72 nM; IC50 (M21 [20]): 27 nM; IC50 (CHO-VV 3-2 [21]): 110 nM |
| Cc1cccc(NS(=O)(=O)c2ccc(N3CCNC3=O)cc2)c1 | Active | 1% | Active | 83% | 8% | 16% | 1.2 | 580 nM | 200 nM | 230 nM | 0.65 | 290 nM | 110 nM | 190 nM | 1270 nM | 250 nM | 200 nM | 210 nM | 1.9 | 370 nM | inhibition (HT-1080 [15]): inactive; IC50 (L1210): 180 nM; IC50 (CHO-TAX 5-6 [19]): 150 nM; IC50 (K562): 200 nM; IC50 (M21 [20]): 69 nM; IC50 (CHO-VV 3-2 [21]): 280 nM |
| O=C1NCCN1c1ccc(S(=O)(=O)Nc2cccc(Cl)c2)cc1 | Active | 5% | Active | 62% | 8% | 33% | 1.6 | 230 nM | 70 nM | 96 nM | 0.6 | 190 nM | 55 nM | 79 nM | 200 nM | 78 nM | 77 nM | 68 nM | 2.2 | 170 nM | inhibition (HT-1080 [15]): inactive; IC50 (L1210): 77 nM; IC50 (CHO-TAX 5-6 [19]): 58 nM; IC50 (K562): 69 nM; IC50 (M21 [20]): 25 nM; IC50 (CHO-VV 3-2 [21]): 150 nM |
| COc1cccc(NS(=O)(=O)c2ccc(N3CCNC3=O)cc2)c1 | Active | 10% | Active | 61% | 16% | 29% | 1.4 | 650 nM | 240 nM | 330 nM | 0.61 | 370 nM | 120 nM | 120 nM | 730 nM | 250 nM | 260 nM | 200 nM | 2.7 | 700 nM | growth inhibition (GI) (HT-1080 [15]): 41%; IC50 (L1210): 240 nM; IC50 (CHO-TAX 5-6 [19]): 200 nM; IC50 (K562): 230 nM; IC50 (M21 [20]): 65 nM; IC50 (CHO-VV 3-2 [21]): 450 nM |
